According to ChEMBL document CHEMBL3045438, “Synthesis and fungicidal evaluation of novel chalcone-based strobilurin analogues” (2007):

Experiments:
Type in all cases: functional
[1] = tested on: Podosphaera fuliginea; assay: Antifungal activity against Podosphaera fuliginea assessed as fungicidal activity at 200 mg/L (beneficial crop - cucumber)
Procedure, shortened: (§1)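 In vivo preventive test on cucumber as host plant.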

[2] = tested on: Pseudoperonospora cubensis; assay: Antifungal activity against Pseudoperonospora cubensis assessed as fungicidal activity at 200 mg/L (beneficial crop - cucumber); procedure, shortened: as §1
[3] = tested on: Botrytis cinerea; assay: Antifungal activity against Botryotinia fuckeliana assessed as fungicidal activity at 200 mg/L (beneficial crop - cucumber); procedure, shortened: as §1
[4] = tested on: Rhizoctonia solani; assay: Antifungal activity against Rhizoctonia solani assessed as fungicidal activity at 200 mg/L (beneficial crop - cucumber); procedure, shortened: as §1

| SMILES | inhibition at 200 µg/mL [1] [%] | inhibition at 200 µg/mL [2] [%] | inhibition at 200 µg/mL [3] [%] | inhibition at 200 µg/mL [4] [%] |
| --- | --- | --- | --- | --- |
| CO/C=C(/C(=O)OC)c1ccccc1COc1cccc(C(=O)/C=C/c2ccccc2)c1 | 0 | 96 | 0 | 0 |
| CO/C=C(/C(=O)OC)c1ccccc1COc1cccc(C(=O)/C=C/c2ccc(Cl)cc2)c1 | 96 | 100 | 0 | 0 |
| CO/C=C(/C(=O)OC)c1ccccc1COc1ccc(C(=O)/C=C/c2ccc(C)c(C)c2)cc1 | 30 | 67 | 0 | 0 |
| CO/C=C(/C(=O)OC)c1ccccc1COc1ccc(C(=O)/C=C/c2ccccc2Br)cc1 | 67 | 83 | 0 | 21 |
| CO/C=C(/C(=O)OC)c1ccccc1COc1cccc(C(=O)/C=C/c2cccc(Cl)c2)c1 | 30 | 33 | 0 | 0 |
| CO/C=C(/C(=O)OC)c1ccccc1COc1ccc(C(=O)/C=C/c2ccc(OC)cc2)cc1 | 0 | 62 | 0 | 0 |
| CO/C=C(/C(=O)OC)c1ccccc1COc1ccc(C(=O)/C=C/c2cccc(C)c2)cc1 | 0 | 47 | 0 | 0 |
| CO/C=C(/C(=O)OC)c1ccccc1COc1ccc(Cl)cc1C(=O)/C=C/c1ccccc1 | 0 | 0 | 0 | 0 |
| CO/C=C(/C(=O)OC)c1ccccc1COc1cccc(C(=O)/C=C/c2ccc(OC)c(OC)c2)c1 | 0 | 72 | 0 | 0 |
| CO/C=C(/C(=O)OC)c1ccccc1COc1cccc(C(=O)/C=C/c2ccc(OC)cc2)c1 | 0 | 95 | 0 | 0 |
| CO/C=C(/C(=O)OC)c1ccccc1COc1cccc(C(=O)/C=C/c2ccc(Br)cc2)c1 | 45 | 94 | 0 | 0 |
| CO/C=C(/C(=O)OC)c1ccccc1COc1cccc(C(=O)/C=C/c2cccs2)c1 | 0 | 0 | 24 | 0 |
| CO/C=C(/C(=O)OC)c1ccccc1COc1ccc(C(=O)/C=C/c2ccc(F)cc2)cc1 | 0 | 100 | 0 | 23 |
| CO/C=C(/C(=O)OC)c1ccccc1COc1ccc(C(=O)/C=C/c2c(F)cccc2Cl)cc1 | 0 | 67 | 0 | 0 |
| CO/C=C(/C(=O)OC)c1ccccc1COc1ccc(C(=O)/C=C/c2ccccc2)cc1 | 0 | 0 | 0 | 0 |
| CO/C=C(/C(=O)OC)c1ccccc1COc1cccc(C(=O)/C=C/c2ccc(F)cc2)c1 | 31 | 97 | 0 | 0 |
| CO/C=C(/C(=O)OC)c1ccccc1COc1ccccc1C(=O)/C=C/c1cccc(Cl)c1 | 0 | 39 | 0 | 0 |
| CO/C=C(/C(=O)OC)c1ccccc1COc1ccc(C(=O)/C=C/c2ccc(Cl)c(Cl)c2)cc1 | 67 | 33 | 0 | 37 |
| CO/C=C(/C(=O)OC)c1ccccc1COc1ccc(C(=O)/C=C/c2ccccc2Cl)cc1 | 0 | 100 | 0 | 0 |
| CO/C=C(/C(=O)OC)c1ccccc1COc1cccc(C(=O)/C=C/c2ccc(N(C)C)cc2)c1 | 0 | 0 | 0 | 32 |
| CO/C=C(/C(=O)OC)c1ccccc1COc1ccc(C(=O)/C=C/c2cccc(F)c2)cc1 | 0 | 97 | 0 | 0 |
| CO/C=C(/C(=O)OC)c1ccccc1COc1cccc(C(=O)/C=C/c2ccc(Cl)c(Cl)c2)c1 | 0 | 0 | 0 | 0 |
| CCc1ccc(/C=C/C(=O)c2cccc(OCc3ccccc3/C(=C\OC)C(=O)OC)c2)cc1 | 78 | 100 | 0 | 0 |

| SMILES | inhibition at 200 µg/mL [1] [%] | inhibition at 200 µg/mL [2] [%] | inhibition at 200 µg/mL [3] [%] | inhibition at 200 µg/mL [4] [%] |
| --- | --- | --- | --- | --- |
| CO/C=C(/C(=O)OC)c1ccccc1COc1cccc(C(=O)/C=C/c2ccc(C)cc2)c1 | 97 | 100 | 0 | 0 |
| CO/C=C(/C(=O)OC)c1ccccc1COc1cccc(C(=O)/C=C/c2cccc(F)c2)c1 | 0 | 0 | 10 | 36 |
| CO/C=C(/C(=O)OC)c1ccccc1COc1ccc(Cl)cc1C(=O)/C=C/c1ccc(Cl)cc1 | 86 | 0 | 21 | 0 |
| CO/C=C(/C(=O)OC)c1ccccc1COc1ccc(C(=O)/C=C/c2cccc(Br)c2)cc1 | 0 | 56 | 0 | 0 |
| CO/C=C(/C(=O)OC)c1ccccc1COc1ccccc1C(=O)/C=C/c1ccc(OC)c(OC)c1 | 0 | 0 | 0 | 0 |
| CCc1ccc(/C=C/C(=O)c2ccc(OCc3ccccc3/C(=C\OC)C(=O)OC)cc2)cc1 | 56 | 15 | 0 | 69 |
| CO/C=C(/C(=O)OC)c1ccccc1COc1cccc(C(=O)/C=C/c2ccc3c(c2)OCO3)c1 | 0 | 0 | 0 | 29 |
| CO/C=C(/C(=O)OC)c1ccccc1COc1ccccc1C(=O)/C=C/c1cccc(OC)c1 | 0 | 61 | 11 | 0 |
| CO/C=C(/C(=O)OC)c1ccccc1COc1ccc(C(=O)/C=C/c2ccc(C(C)(C)C)cc2)cc1 | 67 | 22 | 0 | 0 |
| CO/C=C(/C(=O)OC)c1ccccc1COc1cccc(C(=O)/C=C/c2c(F)cccc2Cl)c1 | 13 | 97 | 0 | 0 |
| CCOc1ccc(/C=C/C(=O)c2ccc(OCc3ccccc3/C(=C\OC)C(=O)OC)cc2)cc1 | 0 | 59 | 0 | 0 |
| CO/C=C(/C(=O)OC)c1ccccc1COc1ccccc1C(=O)/C=C/c1ccc(C)c(C)c1 | 0 | 0 | 0 | 0 |
| CO/C=C(/C(=O)OC)c1ccccc1COc1ccc(C(=O)/C=C/c2ccc(OC)c(OC)c2)cc1 | 0 | 11 | 0 | 0 |
| CO/C=C(/C(=O)OC)c1ccccc1COc1ccc(C(=O)/C=C/c2cccs2)cc1 | 0 | 0 | 0 | 0 |
| CO/C=C(/C(=O)OC)c1ccccc1COc1ccc(C)cc1C(=O)/C=C/c1ccc(Cl)cc1 | 0 | 89 | 0 | 0 |
| CO/C=C(/C(=O)OC)c1ccccc1COc1cccc(C(=O)/C=C/c2ccccc2F)c1 | 0 | 0 | 0 | 38 |
| CO/C=C(/C(=O)OC)c1ccccc1COc1cccc(C(=O)/C=C/c2ccc(C(C)(C)C)cc2)c1 | 78 | 28 | 0 | 0 |
| CO/C=C(/C(=O)OC)c1ccccc1COc1ccccc1C(=O)/C=C/c1ccc(Br)cc1 | 0 | 0 | 0 | 0 |
| CO/C=C(/C(=O)OC)c1ccccc1COc1ccc(Cl)cc1C(=O)/C=C/c1ccc(C)cc1 | 0 | 0 | 0 | 0 |
| CO/C=C(/C(=O)OC)c1ccccc1COc1ccc(C(=O)/C=C/c2ccc(Cl)cc2Cl)cc1 | 78 | 67 | 0 | 27 |
| CO/C=C(/C(=O)OC)c1ccccc1COc1cccc(C(=O)/C=C/c2cccc(C)c2)c1 | 0 | 81 | 0 | 0 |
| CO/C=C(/C(=O)OC)c1ccccc1COc1ccccc1C(=O)/C=C/c1ccc(Cl)cc1 | 0 | 0 | 0 | 0 |
| CO/C=C(/C(=O)OC)c1ccccc1COc1ccc(C(=O)/C=C/c2cccc(OC)c2)cc1 | 0 | 86 | 0 | 20 |
